The results in this text go back to ChEMBL document CHEMBL1158389, “Highly twisted adamantyl arotinoids: synthesis, antiproliferative effects and RXR transactivation profiles” (Eur J Med Chem, 2009).

The target of assay [1] is T1, Retinoic acid receptor alpha (Homo sapiens) (UniProt P10276).
T1 sequence (whole entry): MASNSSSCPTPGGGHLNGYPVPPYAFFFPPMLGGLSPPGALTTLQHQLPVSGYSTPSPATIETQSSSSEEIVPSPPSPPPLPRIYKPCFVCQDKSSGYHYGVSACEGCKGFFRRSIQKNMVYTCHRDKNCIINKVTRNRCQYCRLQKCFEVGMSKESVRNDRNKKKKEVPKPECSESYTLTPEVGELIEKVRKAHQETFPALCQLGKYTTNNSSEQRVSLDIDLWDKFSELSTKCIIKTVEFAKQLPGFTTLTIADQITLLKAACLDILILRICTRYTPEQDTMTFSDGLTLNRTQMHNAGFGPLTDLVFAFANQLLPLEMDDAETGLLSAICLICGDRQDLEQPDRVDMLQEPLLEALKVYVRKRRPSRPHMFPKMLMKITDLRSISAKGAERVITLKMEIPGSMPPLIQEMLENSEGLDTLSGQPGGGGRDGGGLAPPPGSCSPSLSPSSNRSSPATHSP
The assay is described as follows: Inhibition of transactivation activity of Gal4-LBD fused human RARalpha (156 to 454) transfected in atRA-stimulated african green monkey CV1 cells at 4 uM after 6 hrs by Dual-light chemiluminescent assay. It counts as cell-based. To be noted: CV-1. In short, it runs like this: (§1)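 Gal4 DBD (1–147) was fused to hRARα (156–462) or hRARβ (169–448) LBD. CV-1 cells (20,000/well) were co-transfected with 10 ng Gal4-LBD, 100 ng UAS-luciferase and 25 ng β-gal vector. After 16 h the medium was replaced with medium containing 5% charcoal-treated FBS. Cells got atRA plus test compound at 10-, 40- or 200-fold excess (0.2, 0.8, 4 μM) for 6 h. Luciferase and β-galactosidase were read by chemiluminescence.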

For assay [2], the target named is T1, Retinoic acid receptor alpha (Homo sapiens). The assay is described as follows: Inhibition of transactivation activity of Gal4-LBD fused human RARalpha (156 to 454) transfected in atRA-stimulated african green monkey CV1 cells at 0.2 uM after 6 hrs by Dual-light chemiluminescent assay. The format is cell-based. To be noted: CV-1, 0.2 uM. Put shortly:
as §1

In a further assay the test system is BXPC-3. Kind of assay: Antiproliferative activity against human BxPC3 cells at 4 uM after 48 hrs by MTT assay. It counts as functional. To be noted: BXPC-3, 48 h. Put shortly: (§2)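 Epithelial cancer lines came from ATCC and were seeded the day before in complete medium: PC-3, SkOV3 and A549 at 3,000/well; MiaPaCa-2 and BxPC-3 at 4,000; T-47D and MDA-MB-468 at 5,000. Medium was switched to 0.5% FBS just before exposure to 4 μM. Read-out was MTT (4 h, 37 °C), SDS/HCl solubilisation, A595 minus cell-free blank. Growth inhibition was taken versus DMSO (≤0.1% v/v) controls, ≥2 experiments in triplicate.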
Background: Tetrazolium dyes change colour on reduction, which living cells bring about.

The target of assay [3] is T1, Retinoic acid receptor alpha (Homo sapiens). Kind of assay: Transactivation of Gal4-LBD fused human RARalpha (156 to 454) transfected in african green monkey CV1 cells assessed as luciferase activity at 2 uM after 6 hrs by Dual-light chemiluminescent assay. To be noted: CV-1. The format is cell-based.
The target in assay [4] is T2, Retinoic acid receptor beta (Homo sapiens) (UniProt P10826).
T2 sequence (whole entry): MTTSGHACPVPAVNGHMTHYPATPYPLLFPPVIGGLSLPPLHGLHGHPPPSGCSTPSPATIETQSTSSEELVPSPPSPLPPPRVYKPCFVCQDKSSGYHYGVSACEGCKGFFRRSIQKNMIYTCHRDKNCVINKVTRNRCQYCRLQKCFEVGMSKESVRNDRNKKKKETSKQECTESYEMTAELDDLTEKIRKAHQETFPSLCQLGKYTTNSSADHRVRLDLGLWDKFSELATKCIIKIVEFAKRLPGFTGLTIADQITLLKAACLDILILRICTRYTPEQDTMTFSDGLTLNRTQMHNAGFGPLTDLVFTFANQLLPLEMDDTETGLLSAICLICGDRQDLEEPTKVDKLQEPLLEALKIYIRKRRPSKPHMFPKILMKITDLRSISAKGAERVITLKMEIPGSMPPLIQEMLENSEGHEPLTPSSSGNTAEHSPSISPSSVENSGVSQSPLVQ
Kind of assay: Transactivation of Gal4-LBD fused human RARbeta (169 to 448) transfected in african green monkey CV1 cells assessed as luciferase activity at 2 uM after 6 hrs by Dual-light chemiluminescent assay. The format is cell-based. Particulars: CV-1. In short, it runs like this: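 Transfected CV-1 cells carried Gal4-LBD constructs: hRARα 156–462, hRARβ 169–448, hRARγ 178–454 or mRXRα 218–467. Transfection used 10 ng Gal4-LBD, 100 ng UAS-luciferase and 25 ng β-gal vector. After 16 h the medium was changed to 5% charcoal-treated FBS. Cells were stimulated with 2 μM analog for 6 h (RARα, RARβ, RXRα) or 20 h (RARγ). Reference agonists were 1 μM atRA (RARα) and 1 μM 9cRA (RXRα). Luciferase and β-galactosidase were read by chemiluminescence.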

A further assay relates to A549. Kind of assay: Antiproliferative activity against human A549 cells at 4 uM after 72 hrs by MTT assay. The format is functional. To be noted: A549, 72 h. In short, it runs like this:
as §2

In a further assay the test system is MDA-MB-468. Kind of assay: Antiproliferative activity against human MDA-MB-468 cells at 4 uM after 48 hrs by MTT assay. To be noted: MDA-MB-468, 48 h. The format is functional. In short, it runs like this: as §2
The next assay deals with SK-OV-3. Kind of assay: Antiproliferative activity against human SKOV3 cells at 4 uM after 48 hrs by MTT assay. Particulars: SK-OV-3, 48 h. The format is functional. Put shortly:
as §2

Assay [5] deals with T3, Retinoic acid receptor gamma (Homo sapiens) (UniProt P13631).
T3 sequence (whole entry): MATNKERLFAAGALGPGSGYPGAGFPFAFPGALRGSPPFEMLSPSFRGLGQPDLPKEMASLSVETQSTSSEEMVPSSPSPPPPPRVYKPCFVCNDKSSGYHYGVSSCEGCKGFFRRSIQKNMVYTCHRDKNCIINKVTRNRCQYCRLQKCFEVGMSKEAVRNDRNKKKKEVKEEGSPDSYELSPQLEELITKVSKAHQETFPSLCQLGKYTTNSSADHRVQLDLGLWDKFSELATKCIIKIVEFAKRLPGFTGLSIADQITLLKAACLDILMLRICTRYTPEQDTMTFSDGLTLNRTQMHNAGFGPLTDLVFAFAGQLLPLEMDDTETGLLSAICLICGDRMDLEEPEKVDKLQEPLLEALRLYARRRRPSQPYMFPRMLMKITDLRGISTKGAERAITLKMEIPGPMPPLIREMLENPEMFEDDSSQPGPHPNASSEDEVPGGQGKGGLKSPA
Kind of assay: Inhibition of transactivation activity of Gal4-LBD fused human RARgamma (178 to 454) transfected in atRA-stimulated african green monkey CV1 cells at 4 uM after 20 hrs by Dual-light chemiluminescent assay. Particulars: CV-1.

The next assay relates to MIA PaCa-2. The assay is described as follows: Antiproliferative activity against human MIAPaCa2 cells at 4 uM after 48 hrs by MTT assay. The format is functional. To be noted: MIA PaCa-2, 48 h. Put shortly:
as §2

The target in assay [6] is T2, Retinoic acid receptor beta (Homo sapiens). The assay is described as follows: Inhibition of transactivation activity of Gal4-LBD fused human RARbeta (169 to 448) transfected in atRA-stimulated african green monkey CV1 cells at 4 uM after 6 hrs by Dual-light chemiluminescent assay. It counts as cell-based. Particulars: CV-1. Put shortly: as §1

The source made the active and inactive calls. The rule behind the calls is not given here.

As a reminder, the inhibition is the percentage by which the read-out fell short of the control.

As to `COCCOCOc1cc(C)c(-c2ccc3cc(C(=O)O)ccc3c2Cl)cc1C12CC3CC(CC(C3)C1)C2`, in assay [1], the inhibition amounted to 27%. Further, the inhibition result in assay [2] was “inactive”. Also, the inhibition at 4 µM stood at 70.2% in the assay with BXPC-3; 88.1% in the assay with A549; 49.9% in the assay on MDA-MB-468; 71.2% in the assay with SK-OV-3; 63.7% in the assay with MIA PaCa-2. In addition, the outcome in assay [3], in assay [4], in assay [5] and in assay [6] was inactive.
Turning to `COCCOCOc1cc(C)c(-c2ccc(CC(=O)O)cc2Cl)cc1C12CC3CC(CC(C3)C1)C2`, in [1], the inhibition is 43.7%. The inhibition entry in assay [2] was “inactive”. Besides, the inhibition at 4 µM with BXPC-3 was 14%; in the assay with A549, 7.9%; with MDA-MB-468, 25.3%; with SK-OV-3 it was 19.1%; with MIA PaCa-2 it was 6.3%. Besides, the outcome in assay [3], in assay [4], in [5] and in assay [6] was inactive.
